Source: ChEMBL document CHEMBL3853263, “Effect of intercalator and Lewis acid-base branched peptide complex formation: boosting affinity towards HIV-1 RRE RNA” (Medchemcomm, 2016)
Activity calls are given as the source filed them. The rule behind the calls is not given here. Numbered stars: 1 amine (or outer) side, 2 acyl side, 3 side chain; on linkers, the order of the positions; unused ones are H or OH. Side chains are listed from the residue outwards. Peptide text beside a SMILES is read from it. * marks the point of attachment. X2 = NCCCC[C@H](NC(=O)[C@@H](N)CCCCN)C(=O)N[C@@H](CCCCNC(=O)c1ccc(B(O)O)cc1)C(=O)*; X1 = NCCCC[C@H](N)C(=O)N[C@@H](CCCCNc1c2ccccc2nc2ccccc12)C(=O)*; X3 = NCCCC[C@H](N)C(=O)N[C@@H](CCCCNC(=O)c1ccc(B(O)O)cc1)C(=O)*; Benzoyl(4-B(OH)2) = O=C(c1ccc(B(O)O)cc1)*; Acridin9yl = c1ccc2c(*)c3ccccc3nc2c1; εLys = N[C@@H](CCCCN[*:1])C(=O)[*:2]

How the values were obtained:
[1] = Binding affinity to HIV1 wild type [32P]-labeled RRE-2B RNA after 4 hrs by electrophoretic mobility shift assay; design: species or system Human immunodeficiency virus 1
Outline: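 5'-³²P RRE-IIB (4 nM in 2x phosphate buffer, pH 7.0) is refolded at 95 °C for 3 min, then rt for 20 min. It is mixed 1:1 with peptide in water (final 0.001–10 µM) for 4 h at rt. Complexes are resolved by 10% native PAGE at 4 °C. Kd is the 50%-binding concentration from a sigmoidal fit of % RNA bound vs log[peptide]. Triplicates.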

[2] = Cytotoxicity against human U87 cells transfected with CD4/CXCR4 assessed as decrease in cell viability up to 100 uM after 24 hrs by MTT assay; assay type: toxicity, cell-based; details: u-87mg atcc
Outline: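 U87 CXCR4 cells are seeded at 1 x 10⁴/well and incubated overnight at 37 °C in 5% CO₂. They are treated with 100, 50 or 10 µM (final) compound for 24 h. Tetrazolium dye is added for 4 h, then solubilization/stop solution for 1 h. A570 is read and normalized to untreated cells set at 1.0.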

[3] = system: Human immunodeficiency virus 1; assay: Binding affinity to HIV1 wild type 2-aminopurine-labeled RRE-2B RNA assessed as 1:1 binding stoichiometry between compound and RNA at 0.25 to 4 molar ratio of compound/RNA by Job plot method
[4] = Cytotoxicity against HIV1 NL4-3 infected human U87 cells transfected with CD4/CXCR4 assessed as decrease in cell viability at 20 to 80 uM after 72 hrs by MTT assay; assay type: toxicity, cell-based; details: u-87mg atcc
[5] = system: Human immunodeficiency virus 1; assay: Binding affinity to HIV1 wild type [32P]-labeled RRE-2B RNA assessed as protection of RNA from RNase T1-induced cleavage by footprinting method
Outline: (§1)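 5'-³²P RRE-IIB (10 nM) plus unlabeled RRE-IIB (200 nM) is heated to 95 °C for 3 min and snap-cooled. It is incubated with peptide on ice for 4 h in 10 mM Tris pH 7, 100 mM KCl, 10 mM MgCl₂. Digestion is on ice for 1 h, with RNase T1 at 1 U or RNase A at 20 ng. Cleavage is stopped by precipitation, run on 12% PAGE with 7.5 M urea, and read by autoradiography.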

[6] = system: Human immunodeficiency virus 1; assay: (§2) Antiviral activity against HIV1 NL4-3 infected in human U87 cells transfected with CD4/CXCR4 assessed as inhibition of viral replication at 100 uM preincubated for 1 hr followed by viral infection for 24 hrs and subsequent compound wash out and addition of additional compound measured at 72 hrs post infection by p24 assay; assay type: functional, cell-based; details: U-87MG ATCC
Outline: (§3)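 U87-CD4/CXCR4 cells are seeded at 1 x 10⁴/well and left to adhere overnight. Compounds come from 1 mM stocks in water, diluted in RPMI. Cells are pretreated for 1 h, then infected with NL4-3 (CXCR4-tropic) at MOI 0.01 for 24 h. Cells are PBS-washed and given fresh medium with more compound. p24 is quantified in supernatant at 72 h post-infection.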

[7] = system: Human immunodeficiency virus 1; assay: Binding affinity to HIV1 wild type [32P]-labeled RRE-2B RNA assessed as protection of RNA from RNase A-induced cleavage at 0.2 to 20 uM by footprinting method; outline: as §1
[8] = system: Human immunodeficiency virus 1; assay: as §2, with “replication” for “replication at 100 uM”; assay type: functional, cell-based, U-87MG ATCC; details: for IC50: Human immunodeficiency virus 1, NL4-3, U-87 MG; for inhibition: U-87MG ATCC; outline: as §3
[9] = system: Human immunodeficiency virus 1; assay: as §2, with “40” for “100”, “assay relative to control” for “assay”; assay type: functional, U-87MG ATCC; details: Human immunodeficiency virus 1, NL4-3, U-87 MG; outline: as §3
[10] = system: Human immunodeficiency virus 1; assay: as §2, with “10” for “100”, “assay relative to control” for “assay”; assay type: functional, U-87MG ATCC; details: Human immunodeficiency virus 1, NL4-3, U-87 MG; outline: as §3

SMILES	Kd [1]	Activity [2]	Activity [4]	inhibition [6]	further results
CC(C)C[C@H](NC(=O)[C@H](CCCCN)NC(=O)[C@@H](N)CCCCN)C(=O)NCCCC[C@H](NC(=O)[C@H](CC(C)C)NC(=O)[C@H](CCCCN)NC(=O)[C@@H](N)CCCCN)C(=O)N[C@@H](CCCCN)C(=O)N[C@@H](CCCCNC(=O)c1ccc(B(O)O)cc1)C(=O)N[C@@H](CCCCNC(=O)c1ccc(B(O)O)cc1)C(=O)N[C@@H](Cc1ccc(O)cc1)C(N)=O (H-KKLK([Leu-Lys-Lys])KK(Benzoyl(4-B(OH)2))K(Benzoyl(4-B(OH)2))Y-NH2)	170 nM	Non-Toxic			
CC(C)C[C@H](NC(=O)[C@H](CCCCN)NC(=O)[C@H](CCCCNC(=O)[C@H](CCCCN)NC(=O)[C@H](CCCCN)NC(=O)[C@@H](N)CCCCNc1c2ccccc2nc2ccccc12)NC(=O)[C@H](CCCCN)NC(=O)[C@H](CCCCN)NC(=O)[C@@H](N)CCCCNc1c2ccccc2nc2ccccc12)C(=O)N[C@@H](CCCCNC(=O)c1ccc(B(O)O)cc1)C(=O)N[C@@H](Cc1ccc(O)cc1)C(N)=O (H-K(Acridin9yl)KKK([Lys-Lys-εLys-Acridin9yl])KLK(Benzoyl(4-B(OH)2))Y-NH2)	60 nM	Non-Toxic	Non-Toxic	Active	Activity [3]: Active; Activity [5]: Dose-dependent effect; Activity [7]: Active; IC50 [8]: 10100 nM; inhibition [8]: Dose-dependent effect; inhibition at 40 µM [9]: 90%
CC(C)C[C@H](NC(=O)[C@H](CCCCN)NC(=O)[C@H](CCCCNC(=O)[C@H](CCCCNC(=O)c1ccc(B(O)O)cc1)NC(=O)[C@H](CCCCN)NC(=O)[C@@H](N)CCCCN)NC(=O)[C@H](CCCCNC(=O)c1ccc(B(O)O)cc1)NC(=O)[C@H](CCCCN)NC(=O)[C@@H](N)CCCCN)C(=O)N[C@@H](CCCCNC(=O)c1ccc(B(O)O)cc1)C(=O)N[C@@H](Cc1ccc(O)cc1)C(N)=O (H-KKK(Benzoyl(4-B(OH)2))K(X2)KLK(Benzoyl(4-B(OH)2))Y-NH2)	120 nM	Non-Toxic			
CC(C)C[C@H](NC(=O)[C@H](CCCCNC(=O)[C@H](CCCCN)NC(=O)[C@H](CCCCN)NC(=O)[C@@H](N)CCCCN)NC(=O)[C@H](CCCCN)NC(=O)[C@H](CCCCN)NC(=O)[C@@H](N)CCCCN)C(=O)N[C@@H](CCCCNC(=O)c1ccc(B(O)O)cc1)C(=O)N[C@@H](CCCCNC(=O)c1ccc(B(O)O)cc1)C(=O)N[C@@H](Cc1ccc(O)cc1)C(N)=O (H-KKKK([Lys-Lys-Lys])LK(Benzoyl(4-B(OH)2))K(Benzoyl(4-B(OH)2))Y-NH2)	280 nM	Non-Toxic	Non-Toxic	Active	
CC(C)C[C@H](NC(=O)[C@H](CCCCNC(=O)c1ccc(B(O)O)cc1)NC(=O)[C@H](CC(C)C)NC(=O)[C@H](CCCCNC(=O)[C@H](CCCCN)NC(=O)[C@H](CCCCN)NC(=O)[C@@H](N)CCCCN)NC(=O)[C@H](CCCCN)NC(=O)[C@H](CCCCN)NC(=O)[C@@H](N)CCCCN)C(=O)N[C@@H](Cc1ccc(O)cc1)C(N)=O (H-KKKK([Lys-Lys-Lys])LK(Benzoyl(4-B(OH)2))LY-NH2)	130 nM	Non-Toxic			
CC(C)C[C@H](NC(=O)[C@H](CCCCN)NC(=O)[C@H](CCCCNC(=O)[C@H](CCCCN)NC(=O)[C@H](CCCCNc1c2ccccc2nc2ccccc12)NC(=O)[C@@H](N)CCCCN)NC(=O)[C@H](CCCCN)NC(=O)[C@H](CCCCNc1c2ccccc2nc2ccccc12)NC(=O)[C@@H](N)CCCCN)C(=O)N[C@@H](CCCCNC(=O)c1ccc(B(O)O)cc1)C(=O)N[C@@H](Cc1ccc(O)cc1)C(N)=O (H-KK(Acridin9yl)KK([Lys-X1])KLK(Benzoyl(4-B(OH)2))Y-NH2)	70 nM	Dose-dependent effect	Non-Toxic	Active	inhibition at 10 µM [10]: 60%; IC50 [8]: 7300 nM; inhibition [8]: Dose-dependent effect; inhibition at 40 µM [9]: 90%
NCCCC[C@H](NC(=O)[C@H](CCCCN)NC(=O)[C@@H](N)CCCCN)C(=O)NCCCC[C@H](NC(=O)[C@H](CCCCN)NC(=O)[C@H](CCCCN)NC(=O)[C@@H](N)CCCCN)C(=O)N[C@@H](CCCCNc1c2ccccc2nc2ccccc12)C(=O)N[C@@H](CCCCNc1c2ccccc2nc2ccccc12)C(=O)N[C@@H](CCCCN)C(=O)N[C@@H](Cc1ccc(O)cc1)C(N)=O (H-KKKK([Lys-Lys-Lys])K(Acridin9yl)K(Acridin9yl)KY-NH2)		Non-Toxic	Non-Toxic	Active	inhibition [8]: Dose-dependent effect; inhibition at 40 µM [9]: 90%
CC(C)C[C@H](NC(=O)[C@H](CCCCN)NC(=O)[C@@H](N)CCCCN)C(=O)NCCCC[C@H](NC(=O)[C@H](CC(C)C)NC(=O)[C@H](CCCCN)NC(=O)[C@@H](N)CCCCN)C(=O)N[C@@H](CC(C)C)C(=O)N[C@@H](CCCCN)C(=O)N[C@@H](CCCCNC(=O)c1ccc(B(O)O)cc1)C(=O)N[C@@H](Cc1ccc(O)cc1)C(N)=O (H-KKLK([Leu-Lys-Lys])LKK(Benzoyl(4-B(OH)2))Y-NH2)	330 nM	Non-Toxic			
CC(C)C[C@H](NC(=O)[C@H](CC(C)C)NC(=O)[C@H](CCCCNC(=O)[C@H](CCCCN)NC(=O)[C@H](CCCCNC(=O)c1ccc(B(O)O)cc1)NC(=O)[C@@H](N)CCCCN)NC(=O)[C@H](CCCCN)NC(=O)[C@H](CCCCNC(=O)c1ccc(B(O)O)cc1)NC(=O)[C@@H](N)CCCCN)C(=O)N[C@@H](CCCCN)C(=O)N[C@@H](Cc1ccc(O)cc1)C(N)=O (H-KK(Benzoyl(4-B(OH)2))KK([Lys-X3])LLKY-NH2)	660 nM	Non-Toxic			
CC(C)C[C@H](NC(=O)[C@@H](N)CCCCN)C(=O)N[C@@H](CCCCN)C(=O)NCCCC[C@H](NC(=O)[C@H](CCCCN)NC(=O)[C@H](CC(C)C)NC(=O)[C@@H](N)CCCCN)C(=O)N[C@@H](CCCCN)C(=O)N[C@@H](CCCCN)C(=O)N[C@@H](CCCCNC(=O)c1ccc(B(O)O)cc1)C(=O)N[C@@H](Cc1ccc(O)cc1)C(N)=O (H-KLKK([Lys-Leu-Lys])KKK(Benzoyl(4-B(OH)2))Y-NH2)	1430 nM	Non-Toxic			inhibition at 10 µM [10]: 40%
CC(C)C[C@H](NC(=O)[C@@H](N)CC(C)C)C(=O)N[C@@H](CCCCN)C(=O)NCCCC[C@H](NC(=O)[C@H](CCCCN)NC(=O)[C@H](CC(C)C)NC(=O)[C@@H](N)CC(C)C)C(=O)N[C@@H](CCCCN)C(=O)N[C@@H](CCCCNC(=O)c1ccc(B(O)O)cc1)C(=O)N[C@@H](CCCCN)C(=O)N[C@@H](Cc1ccc(O)cc1)C(N)=O (H-LLKK([Lys-Leu-Leu])KK(Benzoyl(4-B(OH)2))KY-NH2)	210 nM	Non-Toxic			
CC(C)C[C@H](NC(=O)[C@H](CCCCNC(=O)[C@H](CCCCN)NC(=O)[C@H](CC(C)C)NC(=O)[C@@H](N)CCCCN)NC(=O)[C@H](CCCCN)NC(=O)[C@H](CC(C)C)NC(=O)[C@@H](N)CCCCN)C(=O)N[C@@H](CCCCN)C(=O)N[C@@H](CCCCNC(=O)c1ccc(B(O)O)cc1)C(=O)N[C@@H](Cc1ccc(O)cc1)C(N)=O (H-KLKK([Lys-Leu-Lys])LKK(Benzoyl(4-B(OH)2))Y-NH2)	300 nM	Non-Toxic			
CC(C)C[C@H](NC(=O)[C@H](CCCCN)NC(=O)[C@H](CCCCNC(=O)[C@H](CCCCN)NC(=O)[C@H](CCCCN)NC(=O)[C@@H](N)CCCCN)NC(=O)[C@H](CCCCN)NC(=O)[C@H](CCCCN)NC(=O)[C@@H](N)CCCCN)C(=O)N[C@@H](CCCCNc1c2ccccc2nc2ccccc12)C(=O)N[C@@H](Cc1ccc(O)cc1)C(N)=O (H-KKKK([Lys-Lys-Lys])KLK(Acridin9yl)Y-NH2)	20 nM	Non-Toxic	Non-Toxic	Active	
CC(C)C[C@H](NC(=O)[C@H](CCCCNc1c2ccccc2nc2ccccc12)NC(=O)[C@H](CCCCNC(=O)[C@H](CCCCN)NC(=O)[C@H](CCCCN)NC(=O)[C@@H](N)CCCCN)NC(=O)[C@H](CCCCN)NC(=O)[C@H](CCCCN)NC(=O)[C@@H](N)CCCCN)C(=O)N[C@@H](CCCCN)C(=O)N[C@@H](Cc1ccc(O)cc1)C(N)=O (H-KKKK([Lys-Lys-Lys])K(Acridin9yl)LKY-NH2)	140 nM	Non-Toxic		Active	
